Measured values reported in PubChem BioAssay.
Results filed as inconclusive are left out.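 The calls were made as follows, unless noted: active = cell viability at or below a set limit in both duplicate runs, the limit being the all-compound median minus 4 SD (cut at about 23% in these data, passing the limit was not always enough); inconclusive = no clear call, values can overlap the other calls; inactive = the rest.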

Columns and labels:
[1] = S. cerevisiae growth inhibition in permissive medium (OD615), pilot counter-assay for S. cerevisiae lifespan shortening project, permissive growth control (AID 705;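 active = growth inhibition above 25% in both replicates, a cutoff set 3 SD above the mean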); conditions: OD615, 24 h, at 10 µM, active compounds read high
Summary of the method: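 System: S. cerevisiae with engineered DeaD lifespan system / Measured by: absorbance (optical density) at 615 nm / Read-out: reduction in yeast growth (OD615) / Times: 4 h cell pre-growth, 24 h exposure at 30 °C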

[2] = S. cerevisiae growth inhibition in restrictive medium, OD615, pilot screen, restrictive growth control, yeast lifespan reduction project (AID 706;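 active = growth inhibition above a set limit, 3 SD over mean compound inhibition, in both replicates, cut at about 43% in these data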;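 also: modified DeaD lifespan yeast strain shifted to restrictive glucose medium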); conditions: OD615, 48 h, at 10 µM, active compounds read high
Summary of the method: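 System: Engineered S. cerevisiae DeaD strain | Buffer or medium: Glucose-based CSMM-D restrictive medium | Schedule: 4 h pre-incubation, 48 h exposure at 30 °C | Technique: Optical density at 615 nm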

[3] = doxorubicin toxicity protection in MRP-1 cells – H69AR cells, CellTiter-Glo, duplicate, MRP-1 activator project, pilot screen (AID 807;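 active = viability increase at or above a cutoff of the median across tested compounds plus 3 SD, cut at about 8.5% in these data, passing the limit was not always enough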;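 also: compound pretreatment 18-22 h then 72 h combined with doxorubicin; 0% = doxorubicin alone and 100% = vehicle without doxorubicin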); conditions: H69AR viability with doxorubicin, CellTiter-Glo luminescence; at 10 µM; active compounds read high
[4] = viability of HCT116 without oncogenic beta-catenin – human colon tumor cells, pilot screen (AID 823); conditions: HCT116 beta-catenin knockout viability, CellTiter-Glo, 60 h; at 10 µM; active compounds read low;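 also: 0% = wells killed by 20 µM Hyamine and 100% = untreated DMSO cell wells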
[5] = viability of PTEN-null HCT116 cells – cell-based, HCT116 clonal line, CellTiter-Glo, pilot screen (AID 824;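 active = viability at or below 27.92% in each of two runs, the all-compound median minus 4 SD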;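 also: 0% = 20 µM Hyamine control and 100% = vehicle cell control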); conditions: HCT116 PTEN-deleted viability, 60 h, at 10 µM, active compounds read low
[6] = RAM signaling pathway blockade in yeast – S. cerevisiae, Pdr1DBD-CYC8 efflux-inhibited sensitized strain, primary screen (AID 1298;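 active = RAM network inhibition above 8.4% in each of two replicates, 3 SD over the compound average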;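 also: 0% = DMSO untreated cells without growth and 100% = 10 µM 1-NA-PP1 full growth; higher means more yeast growth rescued from 5-FOA killing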); conditions: S. cerevisiae cbk1-as DSE1-URA3 strain, 5-FOA growth OD615, 2 d; at 50 µM; active compounds read high
[7] = RAM pathway blockade in budding yeast – dse1pr::URA3 reporter, 5-FOA selection, pilot screen (AID 869;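 active = inhibition over a set limit, the all-compound mean plus 3 SD, in both replicate runs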;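 also: 0% = DMSO wells with no growth and 100% = 10 µM 1-NA-PP1 with full growth; RAM network block rescues cells from 5-FOA so hits raise OD615 growth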); conditions: S. cerevisiae dse1pr::URA3 5-FOA growth, OD615, 2 d; at 10 µM; active compounds read high; strain carries analog-sensitive mutant Cbk1 kinase

COc1ccc(C2C(C(C)=O)=C(O)C(=O)N2CCN(C)C)cc1OC (stereo not drawn)
inactive: growth inhibition [1] -17.7% | growth inhibition [2] -12.3% | viability increase [3] 0.21% | viability [4] 92.6% | viability [5] 96.9% | RAM network inhibition [6] 1.99%

Cn1c(C(C#N)/C(=N\S(=O)(=O)c2cccs2)c2ccccc2)nc2ccccc21 (stereo not drawn)
inactive: growth inhibition [1] -17.5% | growth inhibition [2] -19.6% | viability increase [3] -1.15% | viability [4] 95.5% | viability [5] 94.7% | RAM network inhibition [6] 6.16%

CCOC(=O)N1CCC(N2C(=O)c3ccc(C(=O)Nc4ccc(F)cc4F)cc3C2=O)CC1
inactive: growth inhibition [1] -2.61% | growth inhibition [2] -7.76% | viability increase [3] -6.61% | viability [4] 91.1% | viability [5] 94.4% | RAM network inhibition [6] 4.78%

Cn1c(Cn2c(=O)sc3ccccc32)nnc1SCC(=O)Nc1ccccc1
inactive: growth inhibition [1] -7.53% | growth inhibition [2] -2.15% | viability increase [3] -1.41% | viability [4] 99.5% | viability [5] 98.1% | RAM network inhibition [6] 13%

Cc1cc(NC(=O)CSc2nc3c(c(=O)n2CCc2ccccc2)SC(C)C3)no1 (stereo not drawn)
inactive: growth inhibition [1] -12.6% | growth inhibition [2] -12.3% | viability increase [3] -1.68% | viability [4] 89.5% | viability [5] 96.6% | RAM network inhibition [6] 5.21%

CCSC(C)CC1C/C(=N/O)c2c(CC)noc2C1 (stereo not drawn)
inactive: growth inhibition [1] -0.005% | growth inhibition [2] -4.39% | viability increase [3] 5.22% | viability [4] 93.6% | viability [5] 94.2% | RAM network inhibition [6] 0.17%

CCSC1=C(C#N)C(c2cccc(O)c2)CC(=O)N1 (stereo not drawn)
inactive: growth inhibition [1] -2.26% | growth inhibition [2] -11% | viability increase [3] -1.66% | viability [4] 98.2% | viability [5] 97.1% | RAM network inhibition [6] 3.85%

O=c1c2ccccc2nc2c3ccccc3ncn12
inactive: growth inhibition [1] -15.1% | growth inhibition [2] -15.2% | viability increase [3] -0.34% | viability [4] 103% | viability [5] 101% | RAM network inhibition [6] 6.01%

CCn1c(=O)c2cc(C(=O)NCc3cccs3)sc2c2ccccc21
inactive: growth inhibition [1] -11.3% | growth inhibition [2] -8.09% | viability increase [3] -5.17% | viability [4] 102% | viability [5] 95.9% | RAM network inhibition [6] 4.3%

CCOc1cc(-c2nc(-c3ccc(OC)cc3)no2)cc(OCC)c1OCC
inactive: growth inhibition [1] -4.43% | growth inhibition [2] -2.33% | viability increase [3] -3.25% | viability [4] 93.9% | viability [5] 89.5% | RAM network inhibition [6] 9.91%

CCOc1ccc(N(CC(=O)NC(C)CC)S(=O)(=O)c2c(C)noc2C)cc1 (stereo not drawn)
inactive: growth inhibition [1] -4.58% | growth inhibition [2] -11.1% | viability increase [3] -0.76% | viability [4] 99.3% | viability [5] 93.1% | RAM network inhibition [6] 2.66%

CN(CC(=O)N1CCc2ccccc2C1)S(=O)(=O)c1ccc2c(c1)c(=O)n(C)c(=O)n2C
inactive: growth inhibition [1] -12.3% | growth inhibition [2] -9.22% | viability increase [3] -3.24% | viability [4] 98.4% | viability [5] 90.2% | RAM network inhibition [6] 5.95%

O=C(NC(C(=O)c1ccccc1)N1CCOCC1)c1ccccc1 (stereo not drawn)
inactive: growth inhibition [1] -2.93% | growth inhibition [2] 13.8% | viability increase [3] -2.37% | viability [4] 99.3% | viability [5] 101% | inhibition [7] 1.61% | RAM network inhibition [6] 1.98%

COc1ccccc1CNC(=O)c1cnc2ccccn2c1=O
inactive: growth inhibition [1] -6.47% | growth inhibition [2] 8.2% | viability increase [3] -0.15% | viability [4] 97.8% | viability [5] 90.5% | inhibition [7] 0.36% | RAM network inhibition [6] 2.45%

CCC(C)(C(=O)NC1CCCC1)N(CC1CCCO1)C(=O)CNC(=O)c1ccccc1 (stereo not drawn)
inactive: growth inhibition [1] -6.16% | growth inhibition [2] -12.3% | viability increase [3] -2.92% | viability [4] 98.2% | viability [5] 93% | RAM network inhibition [6] 1.24%

COc1ccc(N(C)C(=O)c2ccc3snnc3c2)cc1
inactive: growth inhibition [1] 4.09% | growth inhibition [2] -8.11% | viability increase [3] -1.56% | viability [4] 105% | viability [5] 94.3% | inhibition [7] 2.6% | RAM network inhibition [6] 0.05%

C=CCn1c(SCC(=O)c2cccs2)nc2sc(CC)cc2c1=O
inactive: growth inhibition [1] -5.62% | growth inhibition [2] 5.1% | viability increase [3] -1.39% | viability [4] 76.8% | viability [5] 83.3% | RAM network inhibition [6] 7.45%

COCCCNc1nc2c(c(=O)[nH]c(=O)n2C)n1CC(O)COc1ccccc1C (stereo not drawn)
inactive: growth inhibition [1] -1.92% | growth inhibition [2] -7.5% | viability increase [3] -2.64% | viability [4] 98.9% | viability [5] 101% | RAM network inhibition [6] 3.44%

CCOC(=O)c1c(NC(=O)c2ccc(Br)o2)sc(C)c1CC
inactive: growth inhibition [1] 1.51% | growth inhibition [2] -8.3% | viability increase [3] -0.6% | viability [4] 73.8% | viability [5] 70.3% | RAM network inhibition [6] 9.97%

COc1ccc(-c2[nH]c(-c3ccc(F)cc3)nc2SCC(=O)NCc2ccco2)cc1OC
inactive: growth inhibition [1] -4.83% | growth inhibition [2] 12.4% | viability increase [3] -2.49% | viability [4] 96.9% | viability [5] 92.9% | inhibition [7] 0.93% | RAM network inhibition [6] 4.24%

COc1ccc2oc(-c3ccccc3)c(C(N)=O)c2c1
inactive: growth inhibition [1] 2.25% | growth inhibition [2] 11.4% | viability increase [3] -2.49% | viability [4] 99.1% | viability [5] 97.5% | inhibition [7] 0.53% | RAM network inhibition [6] 1.82%

Cc1cc(C)nc(NS(=O)(=O)c2ccc(Br)s2)c1
inactive: growth inhibition [1] -1.63% | growth inhibition [2] -7.46% | viability increase [3] -0.89% | viability [4] 95.9% | viability [5] 93.5% | inhibition [7] 0.28% | RAM network inhibition [6] 9.36%
